What was measured:
[1] = system: FGF2 binding to cell surface heparan sulfate (wild-type CHO cells); assay: Inhibition of FGF2 binding to cell surface HS on wild-type CHO cells; conditions: for IC50: read-out: IC50 against FGF2 binding, biotinylated FGF2 2.5 nM, on ice, mean ± SD of n = 3–4; for inhibition of FGF2 binding (in words): up to 100 μM
Outline: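 Wild-type CHO cells grown to confluence in F12/10% FBS, lifted enzyme-free and washed in PBS. Pre-incubated with test compound in PBS/0.1% BSA for 10 min on ice. Biotinylated FGF2 (2.5 nM) added for 30 min on ice. After washing, detected with streptavidin-PE-Cy5 or streptavidin-Cy5 by flow cytometry as geometric mean fluorescence. Expressed as % of binding without compound and plotted against concentration.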

[2] = system: soluble RAGE (sRAGE) binding to cell surface HS; assay: Inhibition of sRAGE binding to cell surface HS on CHO cells; conditions: for sRAGE binding inhibition at 10 μM (in words): 10 μM compound, cell surface HS
Outline: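 CHO cells lifted enzyme-free and washed in PBS. Test compound at 10 μM pre-incubated in PBS/0.1% BSA for 10 min on ice. Biotinylated sRAGE (2 μg mL−1) added for 1 h on ice. After washing, bound protein detected with streptavidin-PE-Cy5 or streptavidin-Cy5 by flow cytometry as geometric mean fluorescence. Reported relative to no-compound binding, means ± SD.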

[3] = In vivo neutralization of fondaparinux in mice; conditions: fondaparinux 0.5 mg kg^–1 s.c., 16 mg kg^–1 i.v.
Outline: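 Wild-type mice (8 weeks, ~20–30 g), n = 3 per group. Baseline tail bleed 30 min before dosing. Fondaparinux 0.5 mg kg−1 in PBS given s.c. After 10 min, tail-vein i.v. dosing of test compound (16 mg kg−1, DMSO–water), DMSO–H2O vehicle or protamine (16 mg kg−1, PBS). Blood drawn 5 min later into 3.2% citrate. Plasma anti-FXa colorimetric assay (405 nm) read against a calibration curve. Means ± SD.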

[4] = cited from earlier work

Molecule	IC50 [1] [µM]	sRAGE binding inhibition at 10 μM (in words) [2]	also measured
COc1cc(C)nc2ccc(NC(=O)Nc3ccc4nc(C)cc(OC)c4c3)cc12 [Methoxy surfen (5), 1,3-bis(4-methoxy-2-methyl-quinolin-6-yl)urea]	> 100	–	–
Cc1cc(N)c2cc(NC(N)=O)ccc2n1 [Hemisurfen (2), 4-Amino-2-methyl-6-quinolyl-urea]	> 100	no inhibitory activity	inhibition of FGF2 binding (in words) [1]: did not inhibit
Cc1cc(N)c2cc(NC(=S)Nc3ccc4nc(C)cc(N)c4c3)ccc2n1 [Thio surfen (4), N,N′-bis-(4-amino-2-methyl-6-quinolyl)-thiourea]	8 ± 0.2	–	–
protamine	–	–	neutralizing fondaparinux in vivo (in words) [3]: ineffective
Cc1ccc2cc(NC(=O)Nc3ccc4nc(C)ccc4c3)ccc2n1 [Deaminated surfen (6), 1,3-Bis(2-methylquinolin-6-yl)urea]	> 100	no inhibitory activity	–
Nc1ccnc2ccccc12 [4-aminoquinoline]	–	–	pKa of the protonated form [4]: ~8.5
CC(=O)Nc1ccc2nc(C)cc(N)c2c1 [Acetyl-hemisurfen (3), 6-acetamido-4-aminoquinaldine]	> 100	no inhibitory activity	inhibition of FGF2 binding (in words) [1]: did not inhibit; IC50 ([2]; read-out: IC50 inhibition of sRAGE binding to HS, CHO cells, biotinylated sRAGE 2 μg mL^–1): > 100 µM

Reference: PMC5267326 (Chemical Science, 2015)
